ChEMBL document CHEMBL5532695, “4-Trifluoromethyl bithiazoles as broad-spectrum antimicrobial agents for virus-related bacterial infections or co-infections” (RSC Med Chem, 2024)
pIC50: −log10 of the molar value.

Legend:
[1] = biological target: Phosphatidylinositol 4-kinase beta (Homo sapiens, UniProt Q9UBF8); assay: Inhibition of recombinant full length his tagged PI4KB (unknown origin) incubated for 10 mins in presence of ATP by ADP-glo kinase assay
[2] = Cytotoxicity against human HeLa cells assessed as reduction in cell viability by MTT assay; assay type: toxicity, cell-based
Method in brief: (§1)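 MTT viability on HeLa or VeroE6 cells, run in parallel with the antiviral assays. CC50 from variable-slope sigmoidal dose–response regression.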

[3] = Cytotoxicity against african green monkey Vero E6 cells assessed as reduction in cell viability by MTT assay; assay type: toxicity, cell-based; settings: chlorocebus sabaeus, Vero E6 cells (Vero C1008); method in brief: as §1
Bacillus subtilis [4] = assay: Antibacterial activity against Bacillus subtilis ATCC 6633 assessed as reduction in microbial growth measured after 18 hrs by CLSI based broth microdilution method; assay type: functional
Method in brief: (§2)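 MIC by CLSI broth microdilution in Mueller–Hinton medium, triplicate. Inoculum 5 × 10^4 CFU per well. Compounds taken up in DMSO (50 mg mL−1 stock) and diluted in medium. Read after 18 h at 35 ± 2 °C.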

Enterococcus faecalis [5] = assay: Antibacterial activity against Enterococcus faecalis ATCC 29212 assessed as reduction in microbial growth measured after 18 hrs by CLSI based broth microdilution method; assay type: functional; method in brief: as §2
Streptococcus pyogenes [6] = assay: Antibacterial activity against Streptococcus pyogenes ATCC 12344 assessed as reduction in microbial growth measured after 18 hrs by CLSI based broth microdilution method; assay type: functional; method in brief: as §2
Staphylococcus aureus [7] = assay: Antibacterial activity against Staphylococcus aureus ATCC 25923 assessed as reduction in microbial growth measured after 18 hrs by CLSI based broth microdilution method; assay type: functional; method in brief: as §2
Escherichia coli = assay: Synergistic antibacterial activity against Escherichia coli CCUGT incubated for 18 to 24 hrs in presence of colistin by broth microdilution method; assay type: functional; settings: time 18-24 hrs
Klebsiella pneumoniae = assay: Synergistic antibacterial activity against Klebsiella pneumoniae ATCC 13833 incubated for 18 to 24 hrs in presence of colistin by broth microdilution method; assay type: functional; settings: time 18-24 hrs
Acinetobacter baumannii = assay: Synergistic antibacterial activity against Acinetobacter baumannii ATCC 17978 incubated for 18 to 24 hrs in presence of colistin by broth microdilution method; assay type: functional; settings: time 18-24 hrs
Pseudomonas aeruginosa = assay: Synergistic antibacterial activity against Pseudomonas aeruginosa ATCC 27853 incubated for 18 to 24 hrs in presence of colistin by broth microdilution method; assay type: functional; settings: time 18-24 hrs
rhinovirus A16 [8] = settings: hela
Zika virus [9] = settings: vero e6
enterovirus D68 [10] = assay: microbe, parasite or virus in culture; settings: Enterovirus D, HeLa, 48 h
enterovirus D68 [11] = settings: hela
rhinovirus A16 [12] = assay: microbe, parasite or virus in culture; settings: Rhinovirus A, HeLa, 48 h
Zika virus [13] = assay: microbe, parasite or virus in culture; settings: Vero C1008, 72 h
Bacillus subtilis [14] = assay: Bactericidal activity against Bacillus subtilis ATCC 6633 assessed as reduction in microbial growth measured after 18 hrs by CLSI based broth microdilution method; assay type: functional
Method in brief: (§3)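 MBC by CLSI broth microdilution in Mueller–Hinton medium, triplicate. Inoculum 5 × 10^4 CFU per well. Read after 18 h at 35 ± 2 °C.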

Enterococcus faecalis [15] = assay: Bactericidal activity against Enterococcus faecalis ATCC 29212 assessed as reduction in microbial growth measured after 18 hrs by CLSI based broth microdilution method; assay type: functional; method in brief: as §3
Streptococcus pyogenes [16] = assay: Bactericidal activity against Streptococcus pyogenes ATCC 12344 assessed as reduction in microbial growth measured after 18 hrs by CLSI based broth microdilution method; assay type: functional; method in brief: as §3
Staphylococcus aureus [17] = assay: Bactericidal activity against Staphylococcus aureus ATCC 25923 assessed as reduction in microbial growth measured after 18 hrs by CLSI based broth microdilution method; assay type: functional; method in brief: as §3
Staphylococcus aureus [18] = assay: Antibacterial activity against methicillin-resistant Staphylococcus aureus ATCC 43300 assessed as reduction in microbial growth measured after 18 hrs by CLSI based broth microdilution method; assay type: functional
Method in brief: (§4)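 Gram-positive clinical isolates; compounds dissolved in DMSO (50 mg mL−1 stock) and diluted in medium; MIC by CLSI broth microdilution in Mueller–Hinton medium, inoculum 5 × 10^4 CFU per well, read after 18 h at 35 ± 2 °C; triplicate.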

Staphylococcus aureus [19] = assay: Bactericidal activity against methicillin-resistant Staphylococcus aureus ATCC 43300 assessed as reduction in microbial growth measured after 18 hrs by CLSI based broth microdilution method; assay type: functional
Staphylococcus warneri [20] = assay: Antibacterial activity against oxacillin-resistant Staphylococcus warneri SI-5/2011 assessed as reduction in microbial growth measured after 18 hrs by CLSI based broth microdilution method; assay type: functional; method in brief: as §4
Staphylococcus warneri [21] = assay: Bactericidal activity against oxacillin-resistant Staphylococcus warneri SI-5/2011 assessed as reduction in microbial growth measured after 18 hrs by CLSI based broth microdilution method; assay type: functional
[22] = tested on: Staphylococcus haemolyticus; assay: Antibacterial activity against oxacillin-resistant Staphylococcus haemolyticus SI-6/2011 assessed as reduction in microbial growth measured after 18 hrs by CLSI based broth microdilution method; assay type: functional; method in brief: as §4
[23] = tested on: Staphylococcus haemolyticus; assay: Bactericidal activity against oxacillin-resistant Staphylococcus haemolyticus SI-6/2011 assessed as reduction in microbial growth measured after 18 hrs by CLSI based broth microdilution method; assay type: functional
[24] = tested on: Staphylococcus epidermidis; assay: Antibacterial activity against linezolid-resistant Staphylococcus epidermidis SI-1266 assessed as reduction in microbial growth measured after 18 hrs by CLSI based broth microdilution method; assay type: functional; method in brief: as §4
[25] = tested on: Staphylococcus epidermidis; assay: Bactericidal activity against linezolid-resistant Staphylococcus epidermidis SI-1266 assessed as reduction in microbial growth measured after 18 hrs by CLSI based broth microdilution method; assay type: functional
Enterococcus faecium [26] = assay: Antibacterial activity against Vancomycin/teicoplanin resistant Enterococcus faecium SI-759 assessed as reduction in microbial growth measured after 18 hrs by CLSI based broth microdilution method; assay type: functional; method in brief: as §4
Enterococcus faecium [27] = assay: Bactericidal activity against Vancomycin/teicoplanin resistant Enterococcus faecium SI-759 assessed as reduction in microbial growth measured after 18 hrs by CLSI based broth microdilution method; assay type: functional
Enterococcus faecium [28] = assay: Antibacterial activity against Vancomycin resistant Enterococcus faecium SI-1831 assessed as reduction in microbial growth measured after 18 hrs by CLSI based broth microdilution method; assay type: functional; method in brief: as §4
Enterococcus faecium [29] = assay: Bactericidal activity against Vancomycin resistant Enterococcus faecium SI-1831 assessed as reduction in microbial growth measured after 18 hrs by CLSI based broth microdilution method; assay type: functional
Enterococcus faecium [30] = assay: Antibacterial activity against Vancomycin resistant Enterococcus faecium SI-3856B assessed as reduction in microbial growth measured after 18 hrs by CLSI based broth microdilution method; assay type: functional; method in brief: as §4
Enterococcus faecium [31] = assay: Bactericidal activity against Vancomycin resistant Enterococcus faecium SI-3856B assessed as reduction in microbial growth measured after 18 hrs by CLSI based broth microdilution method; assay type: functional

Phosphatidylinositol 4-kinase beta, sequence (Q9UBF8 whole entry): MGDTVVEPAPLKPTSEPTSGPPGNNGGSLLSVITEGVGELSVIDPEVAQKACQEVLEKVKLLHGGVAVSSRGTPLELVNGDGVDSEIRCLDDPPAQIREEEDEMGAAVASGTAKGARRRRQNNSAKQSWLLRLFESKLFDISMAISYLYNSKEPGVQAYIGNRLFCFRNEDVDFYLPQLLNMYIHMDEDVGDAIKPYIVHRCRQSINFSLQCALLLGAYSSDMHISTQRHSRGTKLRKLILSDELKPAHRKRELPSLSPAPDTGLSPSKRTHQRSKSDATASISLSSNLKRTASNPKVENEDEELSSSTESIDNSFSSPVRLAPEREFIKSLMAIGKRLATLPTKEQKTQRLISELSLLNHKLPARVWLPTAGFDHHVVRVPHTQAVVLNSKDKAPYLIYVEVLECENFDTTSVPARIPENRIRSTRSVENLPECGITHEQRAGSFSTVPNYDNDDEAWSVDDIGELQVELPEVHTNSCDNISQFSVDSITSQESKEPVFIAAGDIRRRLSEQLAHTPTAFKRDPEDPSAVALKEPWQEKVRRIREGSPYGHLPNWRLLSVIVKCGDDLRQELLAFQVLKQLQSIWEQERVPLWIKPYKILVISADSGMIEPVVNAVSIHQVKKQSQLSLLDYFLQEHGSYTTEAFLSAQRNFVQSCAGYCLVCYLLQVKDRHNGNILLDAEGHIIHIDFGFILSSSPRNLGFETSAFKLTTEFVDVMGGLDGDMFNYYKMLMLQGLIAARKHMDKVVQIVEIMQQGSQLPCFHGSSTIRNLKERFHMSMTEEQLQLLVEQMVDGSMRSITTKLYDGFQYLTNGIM

| Structure (SMILES) | IC50 [1] | CC50 [2] | CC50 [3] | MIC (Bacillus subtilis [4]) | MIC (Enterococcus faecalis [5]) | MIC (Streptococcus pyogenes [6]) | MIC (Staphylococcus aureus [7]) | MAC (Escherichia coli) | MAC (Klebsiella pneumoniae) | MAC (Acinetobacter baumannii) | MAC (Pseudomonas aeruginosa) | IC50 (Zika virus [9]) | pIC50 (enterovirus D68 [10]) | pIC50 (rhinovirus A16 [12]) | also measured |
| --- | --- | --- | --- | --- | --- | --- | --- | --- | --- | --- | --- | --- | --- | --- | --- |
| CC(C)(C)C(=O)Nc1nc(C(F)(F)F)c(-c2csc(Nc3cc(C(=O)O)cc(C(=O)O)c3)n2)s1 | Not Active | > 50 µM | > 50 µM | > 32 µg/mL | > 32 µg/mL | > 32 µg/mL | > 32 µg/mL | >64 µg/mL | >64 µg/mL | >64 µg/mL | >64 µg/mL | Not Active | 4.91 |  | IC50 (rhinovirus A16 [8]): Not Active |
| COC(=O)c1cc(Nc2nc(-c3sc(NC(=O)c4ccccc4)nc3C(F)(F)F)cs2)cc(C(F)(F)F)c1 | Not Active | 22.9 µM | > 50 µM | > 32 µg/mL | > 32 µg/mL | > 32 µg/mL | > 32 µg/mL | >64 µg/mL | >64 µg/mL | >64 µg/mL | >64 µg/mL | Not Active |  | 5.61 | IC50 (enterovirus D68 [11]): Not Active |
| CC(C)(C)C(=O)Nc1nc(C(F)(F)F)c(-c2c[nH]c(Nc3cccc(C(F)(F)F)c3)n2)s1 | Not Active | > 50 µM | > 50 µM | > 32 µg/mL | > 32 µg/mL | > 32 µg/mL | > 32 µg/mL | 32 µg/mL | >64 µg/mL | 16 µg/mL | >64 µg/mL |  | 5.24 | 4.98 | pIC50 (Zika virus [13]): 5.07 |
| COC(=O)c1cc(Nc2nc(-c3sc(NC(=O)C(C)(C)C)nc3C(F)(F)F)cs2)cc(C(F)(F)F)c1 | Not Active | 47.3 µM | > 50 µM | > 32 µg/mL | > 32 µg/mL | > 32 µg/mL | > 32 µg/mL | >64 µg/mL | >64 µg/mL | >64 µg/mL | >64 µg/mL |  | 5.70 | 6.60 | pIC50 (Zika virus [13]): 5.21 |
| CC(C)(C)C(=O)Nc1nc(C(F)(F)F)c(-c2csc(Nc3cc(C(=O)O)cc(C(F)(F)F)c3)n2)s1 |  | > 50 µM | > 50 µM | 16 µg/mL | 32 µg/mL | 4 µg/mL | 16 µg/mL | >64 µg/mL | >64 µg/mL | >64 µg/mL | >64 µg/mL | Not Active | 5.38 | 5.02 | MBC (Bacillus subtilis [14]): 16 µg/mL; MBC (Enterococcus faecalis [15]): > 32 µg/mL; MBC (Streptococcus pyogenes [16]): 4 µg/mL; MBC (Staphylococcus aureus [17]): < 32 µg/mL; MIC (Staphylococcus aureus [18]): 8 µg/mL; MBC (Staphylococcus aureus [19]): > 64 µg/mL; MIC (Staphylococcus warneri [20]): 16 µg/mL; MBC (Staphylococcus warneri [21]): > 64 µg/mL; MIC [22]: 16 µg/mL; MBC [23]: > 64 µg/mL; MIC [24]: 16 µg/mL; MBC [25]: 64 µg/mL; MIC (Enterococcus faecium [26]): 16 µg/mL; MBC (Enterococcus faecium [27]): > 64 µg/mL; MIC (Enterococcus faecium [28]): 16 µg/mL; MBC (Enterococcus faecium [29]): > 64 µg/mL; MIC (Enterococcus faecium [30]): 32 µg/mL; MBC (Enterococcus faecium [31]): > 64 µg/mL |
| CC(C)(C)C(=O)Nc1nc(C(F)(F)F)c(-c2csc(Nc3ccc(O)c(C(=O)O)c3)n2)s1 |  | > 50 µM | > 50 µM | 32 µg/mL | > 32 µg/mL | 16 µg/mL | > 32 µg/mL | >64 µg/mL | >64 µg/mL | >64 µg/mL | >64 µg/mL | Not Active | 5.00 | 5.01 | MBC (Bacillus subtilis [14]): > 32 µg/mL; MBC (Streptococcus pyogenes [16]): > 32 µg/mL |
| O=C(O)c1cc(Nc2nc(-c3sc(NC(=O)c4ccccc4)nc3C(F)(F)F)cs2)cc(C(=O)O)c1 | Not Active | > 50 µM | > 50 µM | > 32 µg/mL | > 32 µg/mL | > 32 µg/mL | > 32 µg/mL | >64 µg/mL | >64 µg/mL | >64 µg/mL | >64 µg/mL | Not Active |  |  | IC50 (rhinovirus A16 [8]): Not Active; IC50 (enterovirus D68 [11]): Not Active |
